These results are taken from ChEMBL document CHEMBL1143177, “Antitumor effects of curcumin and structurally beta-diketone modified analogs on multidrug resistant cancer cells” (Bioorg Med Chem Lett, 2008).

A short description of experiment [1]: Growth inhibition of human HA22T/VGH cells after 72 hrs by MTS assay.
The test system of a further experiment is MCF7R. Briefly: Growth inhibition of human multidrug-resistant MCF7R cells after 72 hrs by MTS assay. In general terms: Formazan colour is commonly taken as a measure of viable cells.
For a further experiment, the system named is MCF7. Briefly: Growth inhibition of human MCF7 cells after 72 hrs by MTS assay. Particulars: MCF7, 72 h.
The target in experiment [2] is Transcription factor p65 (Homo sapiens) (UniProt Q04206). Briefly: Reduction in DNA binding activity of NF-kappaB p65 subunit in human HA22T/VGH cells after 4 hrs relative to control. To be noted: concentration not given here. It is filed as cell-based. The method in brief: (§1)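 HA22T/VGH cells, which have constitutively active NF-κB, were exposed to compounds at 20 µM for 1.5 or 4 h. DNA-binding activity of the NF-κB p65 subunit was measured and expressed as percent of untreated control.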
Chain of Transcription factor p65 (Homo sapiens) (Q04206 whole entry): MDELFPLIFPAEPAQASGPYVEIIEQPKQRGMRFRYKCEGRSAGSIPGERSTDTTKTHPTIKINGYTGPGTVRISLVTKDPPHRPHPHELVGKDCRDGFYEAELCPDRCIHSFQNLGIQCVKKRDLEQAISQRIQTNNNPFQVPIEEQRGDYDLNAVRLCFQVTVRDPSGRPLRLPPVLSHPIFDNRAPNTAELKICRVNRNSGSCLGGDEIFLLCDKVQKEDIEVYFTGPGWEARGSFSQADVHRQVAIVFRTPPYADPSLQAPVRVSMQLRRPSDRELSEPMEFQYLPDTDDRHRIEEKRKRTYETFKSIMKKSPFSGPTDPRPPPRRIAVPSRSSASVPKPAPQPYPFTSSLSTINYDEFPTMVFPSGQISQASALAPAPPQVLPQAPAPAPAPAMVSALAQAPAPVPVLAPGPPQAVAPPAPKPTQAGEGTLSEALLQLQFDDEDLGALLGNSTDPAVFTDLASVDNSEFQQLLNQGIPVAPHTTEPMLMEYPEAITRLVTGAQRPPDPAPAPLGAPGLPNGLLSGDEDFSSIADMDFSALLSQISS

Experiment [3] shares this target. Briefly: Reduction in DNA binding activity of NF-kappaB p65 subunit in human HA22T/VGH cells after 1.5 hrs relative to control. Format: cell-based. To be noted: concentration not given here. The method in brief: as §1

Molecules are shown by their SMILES.

A word on the IC50: it is the midpoint of a concentration-inhibition curve. In general, IC70 refers to the concentration needed for an effect of 70%. For orientation: inhibition means the percentage by which the read-out fell short of the control.

Consider `CCNC(=C\C(=O)/C=C/c1ccc(O)c(OC)c1)/C=C/c1ccc(O)c(OC)c1`, for which the half-maximal inhibitory concentration (IC50) in experiment [1] is 26.1 µM; in the experiment on MCF7R, 67.6 µM; with MCF7, 93 µM. Also, the concentration for an effect of 70% (IC70) in experiment [1] is 64.4 µM; with MCF7R, 88.8 µM; in the experiment with MCF7, over 100 µM.
Take `COc1cc(/C=C/C(=O)/C=C(/C=C/c2ccc(O)c(OC)c2)NC(C)c2ccccc2)ccc1O` (stereo unspecified): the IC50 (in experiment [1]; in the experiment with MCF7R; in the experiment on MCF7) was over 100 µM each time. The concentration for an effect of 70% (IC70) (in experiment [1]; in the experiment on MCF7R; with MCF7) was over 100 µM throughout.
Turning to `CO/N=C(\C=C\c1ccc(O)c(OC)c1)CC(/C=C/c1ccc(O)c(OC)c1)=N/OC`, the 50% inhibitory concentration (IC50) in experiment [1] turned out to be 32.9 µM; in the experiment with MCF7R, 39 µM; in the experiment on MCF7 it was 36.3 µM. Moreover, the IC70 in experiment [1] was determined as 40.4 µM; in the experiment on MCF7R, 52.8 µM; in the experiment on MCF7, 43.4 µM.
Consider `COc1cc(/C=C/C(=O)CC(=O)/C=C/c2ccc(O)c(OC)c2)ccc1O` [CURCUMIN], for which the IC50 came to 17.4 µM in experiment [1], 26.2 µM in the experiment with MCF7R and 29.3 µM in the experiment with MCF7. The IC70 in experiment [1] turned out to be 24.6 µM; with MCF7R it was 46.2 µM; in the experiment with MCF7 it was 51.7 µM.
For the compound `COc1cc(/C=C/C(CC(/C=C/c2ccc(O)c(OC)c2)=N/OCc2ccccc2)=N\OCc2ccccc2)ccc1O`, the values for the IC50 (in experiment [1]; in the experiment on MCF7R; with MCF7) were 5.9 µM, 9.3 µM and 7.1 µM, respectively. The IC70 in experiment [1] was found to be 8.4 µM; in the experiment on MCF7R, 12.9 µM; in the experiment with MCF7 it was 9.2 µM. In addition, the results for the inhibition in experiment [2] and in experiment [3] were 64.3% and 33.7%, respectively.
`COc1cc(/C=C/C(=O)/C=C(/C=C/c2ccc(O)c(OC)c2)NC(C)C)ccc1O`: the IC50 was found to be 26.3 µM in experiment [1], 49.8 µM with MCF7R and 70.3 µM in the experiment with MCF7. Also, the IC70 is 29.8 µM in experiment [1], 79.5 µM in the experiment on MCF7R and 93.5 µM in the experiment on MCF7.
Turning to `COc1cc(/C=C/C(=O)/C=C(/C=C/c2ccc(O)c(OC)c2)NCc2ccccc2)ccc1O`, the IC50 (in experiment [1]; in the experiment with MCF7R; in the experiment with MCF7) was over 100 µM throughout. For the same compound, the IC70 (in experiment [1]; in the experiment on MCF7R; in the experiment on MCF7) was over 100 µM each time.
For `COc1cc(/C=C/c2cc(/C=C/c3ccc(O)c(OC)c3)on2)ccc1O`, the figures for the IC50 (in experiment [1]; with MCF7R; in the experiment with MCF7) were 12.8 µM, 12 µM and 13.1 µM, respectively. Also, the IC70 was 18.3 µM in experiment [1], 24.7 µM in the experiment on MCF7R and 23.2 µM in the experiment with MCF7.
`COc1cc(/C=C/C(=O)/C=C(N)/C=C/c2ccc(O)c(OC)c2)ccc1O`: the 50% inhibitory concentration (IC50) in experiment [1] turned out to be 33 µM; with MCF7R, 54.7 µM; in the experiment on MCF7, 49.9 µM. Further, the IC70 is 41.1 µM in experiment [1], 81.8 µM with MCF7R and 68.1 µM in the experiment with MCF7.
